Reference: ChEMBL document CHEMBL4038331 (J Med Chem, 2017)
Calls of active or inactive are those of the source. The calls are words filed in the database; no cut-off is given here.

Experiments:
Liver [1] = test: Induction of basal oxygen consumption under nonphosphorylative conditions in rat liver mitochondria after 5 mins in presence of succinate; assay type: functional
How it was run: (§1)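 Glutamate/malate (10/5 mM) or succinate (5 mM) was the substrate, with compound 2.5–10 μM for 5 min (state 2). ADP was added (125 nmol glutamate/malate; 75 nmol succinate), then oligomycin 2 μg/mL, then FCCP 1 μM. RCR and ADP/O were calculated. Seven experiments.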

Liver [2] = test: Drug uptake in rat liver extra-mitochondria at 1 uM in presence of succinate/valinomycin by TPP+-based electrode assay; assay type: ADME, tissue-based
How it was run: (§2)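 TPP+-selective electrode with rat liver mitochondria (0.5 mg/mL) in 120 mM KCl, 10 mM HEPES pH 7.2, 1 mM EGTA at 37 °C with rotenone 1.5 μM. Five 1 μM additions calibrated the electrode, then succinate 10 mM was added, then valinomycin 0.2 μg/mL. The accumulation ratio assumed a matrix volume of ~0.5 μL/mg with a binding correction.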

Liver [3] = test: Decrease in oxidative phosphorylation efficiency in rat liver mitochondria assessed as reduction in coupling between ATP systhesis and oxygen consumption after 5 mins in presence of succinate; assay type: functional; how it was run: as §1
HepG2 [4] = test: Cytotoxicity against human HepG2 cells assessed as chromatin condensation at 100 uM after 48 hrs Hoechst 33342-staining based epifluorescence microscopic analysis; assay type: cell-based; details: hepg2, 48 h
How it was run: (§3)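 HepG2 cells on coverslips (8 × 10^4 cells/2 mL) were treated 48 h. In the last 30 min, cells were stained with TMRM (100 nM) and Hoechst 33342 (1 μg/mL) in HBSS pH 7.4 at 37 °C in the dark. Live cells were imaged by fluorescence microscopy, four random fields per well, three experiments.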

Liver [5] = test: Induction of basal oxygen consumption under nonphosphorylative conditions in rat liver mitochondria after 5 mins in presence of glutamate/malate; assay type: functional; how it was run: as §1
[6] = Antioxidant activity assessed as DPPH radical scavenging activity measured every minute for 45 mins; assay type: functional
How it was run: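 DPPH• ethanolic solution diluted to absorbance 0.72 ± 0.02 at 515 nm. Ethanolic test solutions (50–500 μM) were added in triplicate and read at 515 nm. Inhibition was taken against an ethanol blank (100% radical), and IC50 was read from dose–response curves.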

HepG2 [7] = test: Antioxidant activity in human HepG2 cells assessed as reduction in FeSO4-induced cell toxicity at 100 uM preincubated for 1 hr followed by FeSO4 addition for 48 hrs by SRB assay; assay type: functional, cell-based
How it was run: (§4)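 HepG2 cells, grown in high-glucose DMEM with 10% FBS at 37 °C and 5% CO2, seeded at 2 × 10^4 cells/500 μL. Cells were preincubated with compound, then given 250 μM FeSO4 or 250 μM H2O2. Cell mass was read by SRB (fixed, stained, OD 540 nm) as % of untreated control. Four independent experiments.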

Liver [8] = test: Induction of ADP-stimulated respiration in rat liver mitochondria after 5 mins in presence of glutamate/malate; assay type: functional; how it was run: as §1
[9] = Antioxidant activity assessed as GO radical scavenging activity measured for 30 mins in absence of light; assay type: functional
How it was run: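 Ethanolic GO• (5 mM stock) diluted to absorbance 1.00 ± 0.02 at 428 nm. Test solutions (5–75 μM in ethanol) were added in triplicate and read at 428 nm at room temperature. Inhibition was taken against an ethanol blank (100% radical).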

[10] = Antioxidant activity assessed as ABTS radical scavenging activity measured each minute for 15 mins by spectrophotometric analysis; assay type: functional
How it was run: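 ABTS•+ generated from 7 mM ABTS plus potassium persulfate, held 16 h dark at room temperature, then diluted in ethanol to absorbance 0.72 ± 0.02. Ethanolic test solutions (10–500 μM) were added to radical solution in triplicate. Inhibition was taken against an ethanol blank (100% radical), and IC50 was read from dose–response curves.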

Liver [11] = test: Increase in oligomycin-inhibited respiration in rat liver mitochondria after 5 mins in presence of succinate; assay type: functional; how it was run: as §1
Liver [12] = test: Induction of basal respiration in rat liver mitochondria measured 5 mins after ADP phosphorylation in presence of glutamate/malate; assay type: functional; how it was run: as §1
Liver [13] = test: Antioxidant activity in rat liver mitochondria assessed as inhibition of ADP/FeSO4-induced lipid peroxidation at 5 uM preincubated for 5 mins followed by ADP/FeSO4 addition; assay type: functional
How it was run: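 Rat liver mitochondria (2 mg) in 100 mM KCl, 10 mM Tris-HCl pH 7.6, with glutamate/malate (5/2.5 mM) at 37 °C. After 5 min with compound (5 μM), peroxidation was started with ADP/0.1 mM FeSO4. The lag phase of O2 consumption was measured by Clark electrode and expressed as % of control. Six experiments.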

Liver [14] = test: Induction of ADP-stimulated respiration in rat liver mitochondria after 5 mins in presence of succinate; assay type: functional; how it was run: as §1
Liver [15] = test: Decrease in oxidative phosphorylation efficiency in rat liver mitochondria assessed as reduction in respiratory control ratio after 5 mins in presence of glutamate/malate; assay type: functional; how it was run: as §1
[16] = Lipophilicity of compound in Ag/AgCl-NaCl containing PET membrane assessed as tranfer potential at pH 7; assay type: physicochemical
How it was run: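 Transfer across a liquid–liquid interface on a microporous PET membrane, with 1,6-dichlorohexane organic phase containing BTPPATPBCl. A gelled 2 mM BTPPACl + 2 mM NaCl reference was used, with 10 mM Tris-HCl pH 7.0 aqueous electrolyte.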

HepG2 [17] = test: Cytotoxicity against human HepG2 cells assessed as reduction in cell density at 0.5 to 100 uM after 48 hrs by SRB assay; assay type: cell-based; details: hepg2, 48 h
HepG2 [18] = test: Antioxidant activity in human HepG2 cells assessed as reduction in H2O2-induced cell toxicity at 100 uM preincubated for 1 hr followed by H2O2 addition for 48 hrs by SRB assay; assay type: functional, cell-based; how it was run: as §4
Liver [19] = test: Induction of basal respiration in rat liver mitochondria measured 5 mins after ADP phosphorylation in presence of succinate; assay type: functional; how it was run: as §1
Liver [20] = test: Drug uptake in rat liver intra-mitochondria at 1 uM in presence of succinate/valinomycin by TPP+-based electrode assay; assay type: ADME, tissue-based; how it was run: as §2
Liver [21] = test: Increase in oligomycin-inhibited respiration in rat liver mitochondria after 5 mins in presence of glutamate/malate; assay type: functional; how it was run: as §1
Liver [22] = test: Decrease in oxidative phosphorylation efficiency in rat liver mitochondria assessed as reduction in coupling between ATP systhesis and oxygen consumption after 5 mins in presence of glutamate/malate; assay type: functional; how it was run: as §1
HepG2 [23] = test: Cytotoxicity against human HepG2 cells assessed as mitochondrial depolarization at 100 uM after 48 hrs TMRM-staining based epifluorescence microscopic analysis; assay type: cell-based; details: hepg2, 48 h; how it was run: as §3
Liver [24] = test: Ratio of drug level in rat liver intra-mitochondria to extra-mitochondria at 1 uM in presence of succinate/valinomycin by TPP+-based electrode assay; assay type: ADME, tissue-based; how it was run: as §2
[25] = Iron chelating activity in ammonium acetate buffer assessed as inhibition of [Fe(ferrozine)3]2+ formation at 100 uM at pH 6.7 measured after 10 mins by spectrophotometric analysis
How it was run: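 Ferrozine assay in ammonium acetate buffer pH 6.7. Compound (100 μM) plus ammonium iron(II) sulfate (20 μM) for 10 min, read at 562 nm. Ferrozine was added, incubated 10 min at 37 °C, and re-read at 562 nm. The first reading was subtracted, with a DMSO blank and EDTA = 100%. Three experiments.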

HepG2 [26] = test: Cytotoxicity against human HepG2 cells assessed as depletion of intracellular GSH content at 100 uM after 48 hrs by HPLC analysis; assay type: cell-based; details: hepg2, 48 h
How it was run: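 HepG2 cells (4 × 10^5 per 100 mm dish) were incubated 48 h, collected and stored at −80 °C in PBS. Reduced GSH was measured by reverse-phase HPLC with detection at 515 nm and expressed as nmol GSH/μg protein. Four experiments.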

[27] = Redox potential of compound in Ag/AgCl-NaCl containing phosphate buffer at 0.1 mM at pH 7.4 by cyclic voltammetric analysis
How it was run: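 Voltammetry used a glassy carbon working electrode, Pt counter and Ag/AgCl reference. Compound was at 0.1 mM final (10 mM ethanolic stock) in pH 7.4 potassium phosphate electrolyte.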

HepG2 [28] = test: Antioxidant activity in human HepG2 cells assessed as intracellular GSH content per ug of protein at 100 uM after 48 hrs by HPLC analysis (reference value: 17.81 nmol); assay type: functional

What does the source list for CS(=O)(=O)[O-].O=C(/C=C/c1cc(O)c(O)c(O)c1)NCCCCCC[P+](c1ccccc1)(c1ccccc1)c1ccccc1?
Activity (Liver [1]): Dose-dependent effect; Drug uptake (Liver [2]): 2.4 µM; Activity (Liver [3]): Dose-dependent effect; Activity (HepG2 [4]): Non-Toxic; Activity (Liver [5]): Dose-dependent effect; IC50 [6]: 19 µM; inhibition (HepG2 [7]): Active; Activity (Liver [8]): Dose-dependent effect; IC50 [9]: 3.1 µM; IC50 [10]: 12.2 µM; Activity (Liver [11]): Dose-dependent effect; Activity (Liver [12]): Dose-dependent effect; inhibition (Liver [13]): Active; Activity (Liver [14]): Dose-dependent effect; Activity (Liver [15]): Dose-dependent effect; Activity [16]: 0.498 V; Activity (HepG2 [17]): Non-Toxic; inhibition (HepG2 [18]): Active; Activity (Liver [19]): Dose-dependent effect; Drug uptake (Liver [20]): 2 mM; Activity (Liver [21]): Dose-dependent effect; Activity (Liver [22]): Dose-dependent effect; Activity (HepG2 [23]): Non-Toxic; Ratio (Liver [24]): 2100; inhibition [25]: Active; Activity (HepG2 [26]): Non-Toxic; Activity [27]: 0.034 V; Activity (HepG2 [28]): 26.94 nmol
